# Assay outcomes deposited in PubChem by several laboratories.
# Most compounds without a hit are left out; they make up all but 2.1% or so of the library.
# iPSC survival up = increases survival of single human iPS cells; hiPSC single-cell survival, ATPlite luminescence; 100% = ROCK inhibitor wells, 0% = DMSO; survival enhancement, % at 20 µM; 360,000 tested, 0.044% active; AID 602274; in the data active means survival enhancement above about 18%;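 further: cells exposed to compounds for 16 hours before the ATP read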
# UCH37 inh = inhibitors of human deubiquitinating enzyme UCH37; purified proteasome/UCH37, Ub-AMC cleavage fluorescence; AID 588478; 330,000 tested, 0.33% active; inhibition, % (no concentration beside the values); Q9Y5K5;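 active means mean inhibition over replicate wells above about 20%, limit read from the data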
# Target sequence (Q9Y5K5 whole entry, looked up): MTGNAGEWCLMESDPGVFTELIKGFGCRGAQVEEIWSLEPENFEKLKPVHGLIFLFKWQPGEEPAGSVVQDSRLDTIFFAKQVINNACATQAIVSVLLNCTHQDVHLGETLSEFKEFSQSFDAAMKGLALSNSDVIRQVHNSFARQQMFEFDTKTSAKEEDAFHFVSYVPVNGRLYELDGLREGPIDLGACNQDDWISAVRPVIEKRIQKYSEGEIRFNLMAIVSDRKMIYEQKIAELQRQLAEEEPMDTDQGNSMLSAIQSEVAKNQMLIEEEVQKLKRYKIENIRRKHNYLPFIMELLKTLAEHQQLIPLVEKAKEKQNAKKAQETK
#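 Reagent: Ub-AMC substrate; assay system: Proteasome-associated human UCH37 deubiquitinase; controls: no-proteasome and no-compound wells; read-out: % inhibition of Ub-AMC cleavage fluorescence; timing: 30 min preincubation with enzyme, 25 min cleavage at room temperature; signal: AMC fluorescence from Ub-AMC cleavage, excitation 355 nm, emission 460 nm; buffer or medium: Tris-HCl pH 7.4 plus ovalbumin, ATP-MgCl2, DTT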
# CRFR2-BP antag = CRF-BP/CRF-R2 complex antagonism. inhibition, % at 11.8 µM. AID 588475. HEK293 CRF-R2/CRF-BP, CRF-induced calcium fluorescence. 350,000 tested, 0.59% active;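 active means inhibition of the ligand-induced calcium signal above about 50% at the single tested concentration, limit read from the data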
# CRFBP-R2 agonist = CRF-BP/CRF-R2 complex agonism; HEK293 CRF-R2/CRF-BP, calcium dye fluorescence (FLIPR); percent of saturating CRF peptide response; activation, % at 13.2 µM; 350,000 tested, 0.46% active; AID 588473;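 active means activation of at least 50%, plus an integration ratio under a set limit after plate pattern correction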
# beta cell repl = inducers of beta-cell replication in MIN6 cells; MIN6 cells proliferation, ATPlite luminescence, 48 h; cells starved in 0.2% serum; 100% = growth in 10% serum; AID 2380; 330,000 tested, 0.29% active; proliferation, % at 10 µM;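 active means compounds whose signal lies at least 3.5 SD above the mean of all wells on their plate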
# H9c2 protect = protects H9c2 cardiomyocytes from peroxide injury; protection from H2O2 cell death, % at 20 µM; H2O2 injury protection, ATPLite, 2 h; 360,000 tested, 0.63% active;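 active means compounds giving at least 50% protection of heart cells from peroxide-induced death in the single-dose screen, raw or plate-pattern-corrected value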
# Numbers stand for hits; . = inactive; / = no result shown.
SMILES,iPSC survival up,UCH37 inh,CRFR2-BP antag,CRFBP-R2 agonist,beta cell repl,H9c2 protect
Oc1ccc(C2=Nn3c(nnc3-c3ccco3)SC2)cc1O,.,.,.,.,.,69
COc1ccc(C(=O)NN=Cc2sc(N3CCOCC3)nc2-c2ccccc2)cc1OC,/,.,/,/,/,/
COc1cc(/C=C2\SC(=S)N(NC(=O)c3ccc(O)c(OC)c3)C2=O)ccc1O,.,/,.,.,.,.
CC(=O)Nc1ccc(NC2=C/C(=N/S(=O)(=O)c3cccs3)c3ccccc3C2=O)cc1,.,/,.,.,.,.
Cc1ccc(S(=O)(=O)NCC(=O)NN=Cc2ccccc2O)cc1,/,.,/,/,/,/
O=C(O)c1ccccc1NN=Cc1c(Sc2nnnn2-c2ccccc2)nc2ccccn2c1=O,/,.,/,/,/,/
O=C(ON=C1CCS(=O)(=O)c2sccc21)C1CC1,/,.,/,/,/,/
CCNC(=O)CN(C1CCCCC1)S(=O)(=O)c1ccc(F)cc1,.,.,.,.,.,.
CC(=O)Oc1cc(C(=O)OCC(=O)NC23CC4CC(CC(C4)C2)C3)cc(OC(C)=O)c1OC(C)=O,.,.,.,.,/,84
Cc1ccccc1C(=O)NNC(=S)NC(=O)c1ccc(Cl)cc1Cl,.,.,.,157.6,.,.
O=C1N=C(O)CN1N=Cc1ccc(-c2ccc([N+](=O)[O-])cc2)o1,/,.,/,/,/,/
O=C(NCc1ccccc1Br)c1cccc2c1C(=O)c1ccc(N3CCOCC3)cc1S2(=O)=O,/,/,/,/,.,/
COc1cccc(NS(=O)(=O)NC(=O)c2c(C)[nH]c3ccccc23)c1,.,.,.,.,.,.
CCCn1cc(S(=O)(=O)c2ccccc2)c(=O)c2cc(OCC)ccc21,.,.,74.6,.,.,.
CC(=NNC(=O)c1cc(C)[nH]n1)c1ccc(-c2ccccc2)cc1,/,.,/,/,/,/
Cc1cc(-c2csc3nc[nH]c(=S)c23)cc(C)c1C,.,.,.,.,.,61
CCN(C(=O)CSc1cc(C)c2ccc(OC)cc2n1)C1CCS(=O)(=O)C1 (stereo unspecified),.,.,98.5,.,.,.
CCN1CC=C2C(C#N)=C(N)C(C#N)(C#N)[C@H](c3cccc(OC)c3OC)[C@H]2C1,.,.,.,.,.,.
CCN1C/C(=C/c2ccc(OC)c(O)c2)C(=O)/C(=C/c2ccc(OC)c(O)c2)C1,.,.,.,.,.,.
Cc1nc(CNS(=O)(=O)c2cccc(F)c2)cs1,.,.,.,.,.,.
CN(C)c1ccc(C(=O)NNC(=O)c2ccc(Cl)cc2)cc1,.,.,68,.,.,.
Cc1ccc(C2OC34CCCCCC3C(C#N)(C(=N)O4)C2(C#N)C#N)cc1 (stereo unspecified),.,.,.,.,9.0,.
O=C(NCc1ccccc1)c1ccc(-c2cn[nH]c2)c2ccoc12,107,/,/,/,/,.
O=C(c1ccc(N2CN(C(=O)c3ccco3)c3nc4ccccc4nc32)cc1)N1CCOCC1,.,.,.,.,.,72.2
O=C(N/N=C/c1ccccn1)c1cc(-c2ccncc2)nc2ccccc12,.,/,.,.,.,77
SMILES,iPSC survival up,UCH37 inh,CRFR2-BP antag,CRFBP-R2 agonist,beta cell repl,H9c2 protect
COc1ccc(Br)cc1/C=N/NC(=O)CNC(=O)/C=C/c1ccccc1,.,/,.,.,.,63.7
Cc1nnc(SCC(=O)N/N=C/c2cn(-c3ccccc3)nc2-c2ccccc2)n1-c1ccccc1,.,/,.,.,.,54
C(=NN1CCN(Cc2cccc3ccccc23)CC1)c1cccs1,/,.,/,/,/,/
Cc1ccc2nc(-c3ccccc3)cc(C(=O)NNC(=O)c3csc(N4CCOCC4)n3)c2c1,.,.,.,.,.,58.0
CCC(OC(=O)c1ccc(S(C)(=O)=O)c([N+](=O)[O-])c1)C(=O)NC1C2CC3CC(C2)CC1C3 (stereo unspecified),30,/,/,/,/,.
O=C(Nc1nnc(-c2ccccc2Cl)o1)c1ccco1,.,.,.,.,.,.
CCC(C)NC(=O)Cn1cnc2sc(C)c(S(=O)(=O)N3CCCCC3)c2c1=O (stereo unspecified),.,.,62.1,.,.,.
COc1cccc(/C=N/NC(=O)c2nc(-c3ccccc3)cc(-c3ccccc3)n2)c1,.,/,.,.,.,89
CC(=O)Nc1ccc(S(=O)(=O)N2CCC(NC(C)=O)(c3cccc(F)c3)CC2)cc1,.,.,51,.,.,.
NC(=O)c1cccc(-c2cnc(N)c(C(=O)c3cccnc3)n2)c1,.,.,.,.,/,.
CC(C)C=NNC(=O)c1cc(Br)ccc1O,/,.,/,/,/,/
O=C(Nc1ccc(-n2cnnn2)cc1)c1cn2ccccc2n1,.,.,.,104,.,.
COc1ccc(OC)c(NC(=O)c2[nH]c(C)c(C(C)=O)c2C)c1,.,.,76.8,.,.,.
Cc1cc(C(=O)NN=C2CC(C)CC(C)(C)C2)c(C)o1 (stereo unspecified),/,.,/,/,/,/
ON=C1CCC(=NO)c2nn(-c3ccc(Cl)cc3Cl)nc21,/,.,/,/,/,/
CCCCON1C(=O)c2cccc3cccc(c23)C1=O,.,.,99,.,.,.
Cc1ccc(C(NC(=O)C(C)C)c2cc([N+](=O)[O-])c3cccnc3c2O)cc1 (stereo unspecified),.,.,.,.,.,51.0
COc1cccc(C(=O)OCC(=O)NCCC2=CCCCC2)c1,.,.,103,.,.,.
CC(=O)Nc1cccc(C(C)=NNC(=O)c2cccs2)c1,/,.,/,/,/,/
CC1=CC=CC2=NC(=NS(=O)(=O)c3ccc(F)cc3F)c3ccccc3CN12,/,.,/,/,/,/
C=C1CCC[C@]2(C)C[C@H]3OC(=O)C(CNCC(C)C)[C@H]3CC12 (stereo partly specified),.,21,.,.,.,.
O=C(Nc1ccc2oc(-c3ccccc3F)nc2c1)c1cncc(Br)c1,.,.,.,.,.,.
Cc1cc(O)c(C2=Nc3ccccc3SC(c3ccc(Cl)cc3)C2)c(=O)o1 (stereo unspecified),.,.,84,.,.,.
OC(CNCc1ccccc1)(c1ccccc1)c1ccccc1,.,.,.,.,.,.
C[C@H](CO)N1C[C@H](C)[C@@H](CN(C)C(=O)Nc2ccc3c(c2)OCO3)Oc2c(NC(=O)Nc3ccc(C(F)(F)F)cc3)cccc2C1=O,.,.,.,.,.,86
O=C(c1cnn2c(C(F)F)cc(-c3ccccc3)nc12)N1CCOCC1,.,.,.,.,.,.
CS(=O)(=O)N(Cc1ccc(C(=O)NCCSc2ccccn2)cc1)c1ccccc1,.,.,.,.,.,62
CC(=O)Nc1ccc(S(=O)(=O)NCC2CC3CCC2C3)cc1 (stereo unspecified),.,/,.,.,/,.
ON=Cc1ccc(OCC(O)COc2ccc(C=NO)cc2)cc1 (stereo unspecified),/,.,/,/,/,/
COC(=O)c1cc2occc2n1CC(=O)Nc1ccc(OC)c(OC)c1OC,.,.,.,.,.,.
